Test results: ChEMBL document CHEMBL3526126, “Amide hydrolysis of a novel chemical series of microsomal prostaglandin E synthase-1 inhibitors induces kidney toxicity in the rat” (Drug Metab Dispos, 2013)

Experiments:
[1] = Drug metabolism in Sprague-Dawley rat hepatocytes assessed as formation of benzene-1,2-disulfonamide metabolite M1 at 1 to 10 uM by LC-MS analysis; type: ADME, cell-based, Hepatocyte
How it was run: (§1)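 Hepatocytes at 1 × 10^6 cells/ml in William's medium incubated at 37°C with gentle shaking under 5% CO2. Substrate was at […]. Metabolites were analysed by LC-MS.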

Rattus norvegicus [2] = experiment: Drug metabolism in Wistar Hannover rat assessed as formation of oxidized and sulfate-conjugated metabolite in plasma at 500 umol/kg, po qd administered for 7 days measured on day 7 by LC-MS analysis; type: ADME, organism-based; details: in vivo, 168 h
Rattus norvegicus [3] = experiment: Drug metabolism in Wistar Hannover rat assessed as formation of [14C]-4-(phenylethynyl)benzoic acid metabolite hyd in plasma at 500 umol/kg, po qd administered for 7 days measured on day 7 by radio monitoring method; type: ADME, organism-based; details: in vivo, 168 h
[4] = Cmax in male Wistar Hannover rat at 500 umol/kg, po qd measured on day 1; details: in vivo
[5] = Drug metabolism in Beagle dog hepatocytes assessed as amide hydrolysis at 1 to 10 uM by LC-MS analysis; type: ADME, cell-based, Canis lupus familiaris, Hepatocyte
How it was run: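 Cryopreserved male Beagle dog hepatocytes at 1 × 10^6 cells/ml in William's medium, shaken gently at 37°C under 5% CO2. Substrate was tested at two concentrations (1 and 10). Metabolites, including amide-hydrolysis products, were analysed by LC-MS.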

[6] = Drug metabolism in Sprague-Dawley rat hepatocytes assessed as formation of 4-(phenylethynyl)benzoic acid metabolite hyd at 1 to 10 uM by LC-MS analysis; type: ADME, cell-based, Hepatocyte; how it was run: as §1
Rattus norvegicus [7] = experiment: Toxicity in Wistar Hannover rat kidney assessed as transitional cell hyperplasia at 1000 umol/kg, po qd administered for 7 days measured after day 8 by hematoxylin/eosin staining-based light microscopic analysis; type: organism-based; details: in vivo, 168 h
How it was run: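 Wistar Hannover rats, about 8 weeks old, were gavaged once daily (10 ml/kg) for 7 days. One day after the last dose they were killed by carotid exsanguination under isoflurane/oxygen. Kidneys were fixed in buffered formalin, embedded in paraffin, sectioned, stained with hematoxylin and eosin, and examined by light microscopy.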

Rattus norvegicus [8] = experiment: Toxicity in Wistar Hannover rat kidney assessed as increase in plasma urea level at 1000 umol/kg, po qd administered for 7 days measured on day 7; type: organism-based; details: in vivo, 168 h
How it was run: (§2)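 Wistar Hannover rats, about 8 weeks old, were acclimatized about 2 weeks and randomized by body weight. Dosing was by oral gavage (10 ml/kg) once daily for 7 days, with vehicle controls. At the end of dosing, plasma (lithium heparin) was taken from the orbital plexus under isoflurane/oxygen anaesthesia, and urea and creatinine were measured.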

Rattus norvegicus [9] = experiment: Toxicity in Wistar Hannover rat kidney assessed as dilated tubules with hypertrophic nuclei and cytoplasm at 1000 umol/kg, po qd administered for 7 days measured on day 7 by necroscopic analysis; type: organism-based; details: in vivo, 168 h
[10] = Cmax in female Wistar Hannover rat at 500 umol/kg, po qd administered for 7 days measured on day 7; details: in vivo
[11] = AUC (0 to 24 hrs) in male Wistar Hannover rat at 500 umol/kg, po qd measured on day 1; details: plasma
Rattus norvegicus [12] = experiment: Toxicity in Wistar Hannover rat kidney assessed as increase in plasma creatinine level at 1000 umol/kg, po qd administered for 7 days measured on day 7; type: organism-based; details: in vivo, 168 h; how it was run: as §2

SMILES: NS(=O)(=O)c1ccccc1S(=O)(=O)NC(=O)c1ccc(C#Cc2ccccc2)cc1
- Drug metabolism [1]: metabolite_not_detected
- Drug metabolism (Rattus norvegicus [2]): metabolite_detected
- Drug metabolism (Rattus norvegicus [3]): metabolite_detected
- Cmax [4]: 73 µM
- Drug metabolism [5]: metabolite_not_detected
- Drug metabolism [6]: metabolite_detected
- Activity (Rattus norvegicus [7]): Toxic
- Activity (Rattus norvegicus [8]): Toxic
- Activity (Rattus norvegicus [9]): Toxic
- Cmax [10]: 39 µM
- AUC(0-t) at 24 h [11]: 840 µM·h
- Activity (Rattus norvegicus [12]): Toxic
